Assay results reported in ChEMBL document CHEMBL4261487, “Small structural changes of the imidazopyridine diacylglycerol acyltransferase 2 (DGAT2) inhibitors produce an improved safety profile” (Medchemcomm, 2017).
Values after ≈ are worked out from the molar mass of the structure shown.

What was measured:
[1] = biological target: T1, Diacylglycerol O-acyltransferase 2 (Homo sapiens, UniProt Q96PD7); test: Inhibition of human DGAT2
T1 sequence (Q96PD7 whole entry): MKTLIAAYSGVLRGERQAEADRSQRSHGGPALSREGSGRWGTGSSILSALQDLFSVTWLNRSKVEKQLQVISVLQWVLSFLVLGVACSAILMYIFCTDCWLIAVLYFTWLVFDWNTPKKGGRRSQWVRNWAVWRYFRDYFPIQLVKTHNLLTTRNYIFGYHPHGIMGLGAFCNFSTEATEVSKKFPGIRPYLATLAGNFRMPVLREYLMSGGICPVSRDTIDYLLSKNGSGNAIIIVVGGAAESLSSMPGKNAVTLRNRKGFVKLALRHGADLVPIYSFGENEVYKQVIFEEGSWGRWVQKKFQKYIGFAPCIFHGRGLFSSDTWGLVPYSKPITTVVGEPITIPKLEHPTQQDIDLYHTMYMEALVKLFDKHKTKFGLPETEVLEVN
In short: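 IC50 against human DGAT2 in an enzymatic assay, reported as the geometric mean of at least three replicates with SEM.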

CYP3A4 = CYP3A4 (Homo sapiens, UniProt P08684); test: (§1) Drug metabolism in human liver microsomes assessed as CYP3A4-mediated oxidative metabolism by measuring clearance rate; type: ADME; conditions: liver microsomes, read-out: CLH
Sequence of CYP3A4 (P08684 whole entry): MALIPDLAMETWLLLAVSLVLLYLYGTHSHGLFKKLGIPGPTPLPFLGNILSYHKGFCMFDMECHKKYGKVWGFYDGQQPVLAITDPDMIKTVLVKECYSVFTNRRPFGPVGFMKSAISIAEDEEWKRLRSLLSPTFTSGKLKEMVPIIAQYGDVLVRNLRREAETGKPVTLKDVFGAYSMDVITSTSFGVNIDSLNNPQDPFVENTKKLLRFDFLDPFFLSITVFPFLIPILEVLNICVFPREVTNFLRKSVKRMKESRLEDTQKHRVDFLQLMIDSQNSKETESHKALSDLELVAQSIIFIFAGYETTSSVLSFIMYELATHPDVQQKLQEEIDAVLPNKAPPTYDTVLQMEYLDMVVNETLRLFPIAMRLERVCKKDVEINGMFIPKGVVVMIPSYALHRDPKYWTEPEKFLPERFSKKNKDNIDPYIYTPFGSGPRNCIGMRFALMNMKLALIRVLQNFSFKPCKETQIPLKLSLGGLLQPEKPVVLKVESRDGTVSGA

UGT = test: (§2) Drug metabolism in human liver microsomes assessed as UGT-mediated glucuronidation by measuring clearance rate; type: ADME; conditions: liver microsomes, read-out: CLH
[2] = Apparent permeability of the compound at pH 7.4; type: ADME; conditions: not told
Canis familiaris [3] = test: Unbound Cmax in beagle dog at 10 mg/kg, po qd administered for 1 month; type: ADME, organism-based, Canis lupus familiaris; conditions: in vivo
In short: (§3)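 Beagle dogs were dosed orally once daily in a 14-day exploratory study or 1-month toxicity studies. Steady-state systemic exposure over the 24 h dosing interval is reported as the mean of male and female values combined.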

[4] = Plasma clearance in beagle dog at 1 mg/kg, iv; type: ADME, organism-based, Canis lupus familiaris
Canis familiaris [5] = test: In vivo inhibition of DGAT2 in beagle dog assessed as coverage of in vitro IC50 for dog DGAT2 at 30 mg/kg, po qd administered for 1 month; type: functional, Canis lupus familiaris; design: scale not given: the % may be the effect or the level left
In short: (§4)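 Beagle dogs, once-daily oral dosing for 14 days or 1 month; systemic exposure with sexes combined; coverage is the average % above dog DGAT2 IC50 at steady state over the 24 h dosing interval.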

Canis familiaris [6] = test: In vivo inhibition of DGAT2 in beagle dog assessed as coverage of in vitro IC50 for dog DGAT2 at 10 mg/kg, po qd administered for 1 month; type: functional, Canis lupus familiaris; design: scale not given: the % may be the effect or the level left; in short: as §4
[7] = Ratio of Cmax in beagle dog at 3 mg/kg, po qd administered for 1 month to IC50 for in vitro inhibition of dog DGAT2; type: organism-based, Canis lupus familiaris; conditions: in vivo
In short: (§5)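 One-month toxicity study in Beagle dogs with N = 2/sex/dose. Plasma exposure at each dose level was referenced to the dog DGAT2 enzymatic IC50, reported as the geometric mean of at least three replicates.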

[8] = Drug metabolism in human liver microsomes assessed as fraction of UGT-mediated glucuronidation preincubated for 5 mins followed by addition of NADPH regenerating system and measured after 2.5 to 60 mins; type: ADME
In short: (§6)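 Fractions of metabolism attributed to CYP oxidation and UGT glucuronidation were derived from human liver microsomal incubations. For the glucuronidation arm, microsomes were supplemented with the UGT cofactor UDP-glucuronic acid.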

Cytochrome P450 3A4 [9] = biological target: T2, Cytochrome P450 3A4 (Homo sapiens, UniProt P08684); test: as §1; type: ADME; conditions: microsomes
T2 sequence (P08684 whole entry): as above

[10] = as §2; type: ADME; conditions: microsomes
[11] = Ratio of Cmax in beagle dog at 30 mg/kg, po qd administered for 1 month to IC50 for in vitro inhibition of dog DGAT2; type: organism-based, Canis lupus familiaris; conditions: in vivo; in short: as §5
[12] = Apparent intrinsic clearance in human hepatocytes assessed per million cells; type: ADME, cell-based, Hepatocyte
[13] = Apparent intrinsic clearance in rat hepatocytes assessed per million cells; type: ADME, cell-based, Hepatocyte
Canis familiaris [14] = test: Unbound Cmax in beagle dog at 30 mg/kg, po qd administered for 1 month; type: ADME, organism-based, Canis lupus familiaris; conditions: in vivo
In short: (§7)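 One-month dog toxicity study with once-daily oral dosing. Toxicity groups were 2/sex/dose, and unbound peak exposure was taken from toxicokinetic sampling.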

Canis familiaris [15] = test: Toxicity in beagle dog at 3 to 30 mg/kg, po qd administered for 1 month; type: organism-based, Canis lupus familiaris; conditions: in vivo
[16] = biological target: T3, Diacylglycerol O-acyltransferase 1 (Homo sapiens, UniProt O75907); test: Inhibition of DGAT1 (unknown origin)
T3 sequence (O75907 whole entry): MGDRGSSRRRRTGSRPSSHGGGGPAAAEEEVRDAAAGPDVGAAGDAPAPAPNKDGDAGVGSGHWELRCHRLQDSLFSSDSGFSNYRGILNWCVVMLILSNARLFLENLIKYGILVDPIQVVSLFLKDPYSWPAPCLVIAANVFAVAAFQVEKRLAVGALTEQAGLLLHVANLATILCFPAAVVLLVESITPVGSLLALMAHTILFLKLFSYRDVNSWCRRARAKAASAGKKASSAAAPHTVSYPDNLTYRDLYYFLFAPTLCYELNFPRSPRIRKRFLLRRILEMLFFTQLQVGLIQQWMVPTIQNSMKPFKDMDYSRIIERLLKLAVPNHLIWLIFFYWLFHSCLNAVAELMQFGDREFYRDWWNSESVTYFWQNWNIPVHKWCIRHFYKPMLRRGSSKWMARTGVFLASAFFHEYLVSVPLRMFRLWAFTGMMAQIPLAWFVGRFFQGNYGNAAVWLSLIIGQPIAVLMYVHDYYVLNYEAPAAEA

[17] = Volume of distribution at steady state in beagle dog at 1 mg/kg, iv; type: ADME, organism-based, Canis lupus familiaris; conditions: in vivo, read-out: Vdss
In short: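 Male Beagle dogs, single iv dose, crystalline form of compound; value is the mean of two experiments.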

[18] = biological target: T4, Diacylglycerol O-acyltransferase 2 (Rattus norvegicus, UniProt Q5FVP8); test: Inhibition of rat DGAT2
T4 sequence (Q5FVP8 whole entry): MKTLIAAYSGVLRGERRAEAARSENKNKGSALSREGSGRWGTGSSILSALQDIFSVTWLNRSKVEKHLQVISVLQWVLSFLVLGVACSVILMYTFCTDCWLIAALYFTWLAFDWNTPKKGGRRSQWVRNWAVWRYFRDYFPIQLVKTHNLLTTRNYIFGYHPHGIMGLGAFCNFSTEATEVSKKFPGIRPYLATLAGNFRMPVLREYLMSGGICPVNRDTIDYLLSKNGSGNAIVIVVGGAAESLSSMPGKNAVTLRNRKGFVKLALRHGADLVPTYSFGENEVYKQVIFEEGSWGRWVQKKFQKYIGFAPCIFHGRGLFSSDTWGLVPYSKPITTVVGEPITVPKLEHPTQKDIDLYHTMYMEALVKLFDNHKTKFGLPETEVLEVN

[19] = Half life in beagle dog at 1 mg/kg, iv; type: ADME, organism-based, Canis lupus familiaris; conditions: in vivo
[20] = Fraction unbound in rat plasma; type: ADME, cell-free
[21] = biological target: T5, Diacylglycerol O-acyltransferase 2 (Canis lupus familiaris, UniProt A0A8I3NDW2); test: Inhibition of dog DGAT2
T5 sequence (A0A8I3NDW2 whole entry): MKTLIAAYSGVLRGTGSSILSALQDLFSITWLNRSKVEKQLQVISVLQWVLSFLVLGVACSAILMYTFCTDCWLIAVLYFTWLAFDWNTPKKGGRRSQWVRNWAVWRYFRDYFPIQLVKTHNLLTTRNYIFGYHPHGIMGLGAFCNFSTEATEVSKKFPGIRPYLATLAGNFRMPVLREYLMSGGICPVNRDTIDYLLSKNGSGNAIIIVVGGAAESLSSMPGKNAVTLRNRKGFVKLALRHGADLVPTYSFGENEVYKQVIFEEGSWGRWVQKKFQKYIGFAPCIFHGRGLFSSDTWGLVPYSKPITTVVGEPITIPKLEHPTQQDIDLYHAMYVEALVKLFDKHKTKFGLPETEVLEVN

[22] = Apparent intrinsic clearance in dog hepatocytes assessed per million cells; type: ADME, cell-based, Canis lupus familiaris, Hepatocyte
[23] = Thermodynamic solubility of the compound at pH 6.5; type: physicochemical; conditions: buffer, read-out: Therm_solubility
Canis familiaris [24] = test: In vivo inhibition of DGAT2 in beagle dog assessed as coverage of in vitro IC50 for dog DGAT2 at 3 mg/kg, po qd administered for 1 month; type: functional, Canis lupus familiaris; design: scale not given: the % may be the effect or the level left; in short: as §4
[25] = Oral bioavailability in beagle dog at 5 mg/kg; type: ADME, organism-based, Canis lupus familiaris; conditions: in vivo
Cytochrome P450 3A4 [26] = biological target: T2, Cytochrome P450 3A4; test: Drug metabolism in human liver microsomes assessed as fraction of CYP3A4-mediated oxidative metabolism preincubated for 5 mins followed by addition of NADPH regenerating system and measured after 2.5 to 60 mins; type: ADME; in short: as §6
[27] = Ratio of Cmax in beagle dog at 10 mg/kg, po qd administered for 1 month to IC50 for in vitro inhibition of dog DGAT2; type: organism-based, Canis lupus familiaris; conditions: in vivo; in short: as §5
[28] = Fraction unbound in dog plasma; type: ADME, cell-free, Canis lupus familiaris
[29] = Half life in beagle dog at 5 mg/kg, po; type: ADME, organism-based, Canis lupus familiaris; conditions: in vivo
Canis familiaris [30] = test: Unbound AUC in beagle dog at 10 mg/kg, po qd administered for 1 month; type: ADME, organism-based, Canis lupus familiaris; conditions: in vivo; in short: as §3
Canis familiaris [31] = test: Unbound Cmax in beagle dog at 3 mg/kg, po qd administered for 1 month; type: ADME, organism-based, Canis lupus familiaris; conditions: in vivo; in short: as §7
Canis familiaris [32] = test: Unbound AUC in beagle dog at 3 mg/kg, po qd administered for 1 month; type: ADME, organism-based, Canis lupus familiaris; conditions: in vivo; in short: as §3
Canis familiaris [33] = test: Unbound AUC in beagle dog at 30 mg/kg, po qd administered for 1 month; type: ADME, organism-based, Canis lupus familiaris; conditions: in vivo; in short: as §3
Rattus norvegicus = test: In vivo DGAT2 inhibition in po dosed sucrose-fed rat assessed as decrease in plasma triglyceride levels after 2 hrs; type: functional, organism-based
In short: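 Rats fed a high-sucrose diet, single oral dose of test article or vehicle; plasma TG measured in tail-vein blood 2 h post dose; n = 7–8 per group; results as percent change from vehicle group, one-way ANOVA with Dunnett's test.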

CC(c1nc2cnc(N3CCC[C@@H](C(=O)N4CCCC4)C3)nc2[nH]1)n1cc(Cl)cn1 (single isomer, unassigned; diastereomer 2)
IC50 [1]: 37 nM
microsomal CLint (CYP3A4): 21.5 µL/min/mg
microsomal CLint (UGT): 15.2 µL/min/mg

CC(c1nc2cnc(N3CCC[C@@H](C(=O)N4CCCC4)C3)nc2[nH]1)n1cc(Cl)cn1 (single isomer, unassigned; diastereomer 1) [listing 1 of 2 here]
Papp [2]: 16.2 ×10⁻⁶ cm/s
fCmax (Canis familiaris [3]): 487 nM
clearance [4]: 7.3 mL/min/kg
Activity (Canis familiaris [5]): 74%
Activity (Canis familiaris [6]): 50%
Ratio [7]: 3
IC50 [1]: 26 nM
Ratio [8]: 0.52
CLH (Cytochrome P450 3A4 [9]): 23.5 µL/min/mg
CLH [10]: 20.3 µL/min/mg
Ratio [11]: 33
CLH(app) [12]: 13.1 µL/min
CLH(app) [13]: 12 µL/min
fCmax (Canis familiaris [14]): 1760 nM
Activity (Canis familiaris [15]): Non-Toxic
IC50 [16]: > 50000 nM
Vd [17]: 0.58 L/kg
IC50 [18]: 241 nM
half-life [19]: 1.1 h
fraction unbound [20]: 0.18
IC50 [21]: 53 nM
CLH(app) [22]: < 8 µL/min
solubility thermodynamic [23]: 53 µg/mL (≈ 124 µM)
Activity (Canis familiaris [24]): 21%
bioavailability [25]: 32%
Ratio (Cytochrome P450 3A4 [26]): 0.48
Ratio [27]: 9
fraction unbound [28]: 0.25
half-life [29]: 3.8 h
fAUC (Canis familiaris [30]): 540 ng·h/mL
fCmax (Canis familiaris [31]): 140 nM
fAUC (Canis familiaris [32]): 149 ng·h/mL
fAUC (Canis familiaris [33]): 1560 ng·h/mL

CC(C)(c1nc2ccc(N3CCC[C@@H](C(=O)N4CCCC4)C3)nc2[nH]1)n1cc(Cl)cn1
microsomal CLint (CYP3A4): 35.4 µL/min/mg

C[C@H](c1nc2ccc(N3CCC[C@@H](C(=O)N4CCCC4)C3)nc2[nH]1)n1cc(Cl)cn1
microsomal CLint (CYP3A4): 26 µL/min/mg
microsomal CLint (UGT): 7.6 µL/min/mg

CC(c1nc2cnc(N3CCC[C@@H](C(=O)N4CCCC4)C3)nc2[nH]1)n1cc(Cl)cn1 (single isomer, unassigned; diastereomer 1) [listing 2 of 2 here]
inhibition (Rattus norvegicus): Dose-dependent effect
